Laboratory results from ChEMBL document CHEMBL1122046, “Quaternary heterocyclylamino beta-lactams: a generic alternative to the classical acylamino side chain” (1982).
In brackets after ≈: the same amount, converted by molar mass.

Legend:
Pseudomonas aeruginosa [1] = experiment: Inhibition zone diameter against aerobic organism Pseudomonas aeruginosa strain 3350
Klebsiella = experiment: Inhibition zone diameter against aerobic organism Klebsiella species strain 2921
Streptococcus pyogenes [2] = experiment: Inhibition zone diameter against aerobic organism Streptococcus pyogenes strain 2874
Serratia marcescens [3] = experiment: Inhibition zone diameter against aerobic organism Serratia marcescenes strain 2855
Staphylococcus aureus [4] = experiment: Inhibition zone diameter against aerobic organism Staphylococcus aureus strain 2314
Salmonella [5] = experiment: Inhibition zone diameter against aerobic organism Salmonella strain 826
Morganella morganii [6] = experiment: Disk zone diameter (25 ug/disk) against aerobic organism Morganella morganii strain 2834
Proteus mirabilis = experiment: Minimum inhibitory concentration against aerobic organism Proteus mirabilis strain 2830; type: functional; details: Proteus mirabilis; read-out: MIC
Method in brief: (§1)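 Agar-dilution MIC in µg/mL against aerobic bacterial strains on tryptocase soy agar, with inoculum applied as spots. Most series used 10^5 cfu per spot, and a later series used 10^4 cfu per spot. In some tables, footnoted strains were instead tested on Mueller-Hinton or nutrient agar. β-Lactamase-producing strains are flagged.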

Serratia marcescens [7] = experiment: Minimum inhibitory concentration against aerobic organism Serratia marcescens strain 2852; type: functional; details: Serratia marcescens; read-out: MIC
Method in brief: as §1

Klebsiella pneumoniae [8] = experiment: Minimum inhibitory concentration against aerobic organism Klebsiella pneumoniae strain 2882; type: functional; details: Klebsiella pneumoniae; read-out: MIC
Method in brief: as §1

Klebsiella pneumoniae [9] = experiment: Minimum inhibitory concentration against aerobic organism Klebsiella pneumoniae strain 4005; type: functional
Method in brief: as §1

Streptococcus pyogenes [10] = experiment: Minimum inhibitory concentration against aerobic organism Streptococcus pyogenes strain 3124; type: functional; details: Streptococcus pyogenes; read-out: MIC
Method in brief: as §1

Salmonella [11] = experiment: Minimum inhibitory concentration against aerobic organism Salmonella strain 3860; type: functional
Method in brief: as §1

Morganella morganii [12] = experiment: Minimum inhibitory concentration against aerobic organism Morganella morganii strain 2833; type: functional; details: Morganella morganii; read-out: MIC
Method in brief: as §1

Staphylococcus aureus [13] = experiment: Minimum inhibitory concentration against aerobic organism Staphylococcus aureus strain 2868; type: functional; details: Staphylococcus aureus; read-out: MIC
Method in brief: as §1

Klebsiella aerogenes [14] = experiment: Minimum inhibitory concentration against aerobic organism Enterobacter aerogenes strain 2906; type: functional; details: Klebsiella aerogenes; read-out: MIC
Method in brief: as §1

Shigella = experiment: Minimum inhibitory concentration against aerobic organism Shigella species strain 2880; type: functional; details: Shigella; read-out: MIC
Method in brief: as §1

Escherichia coli = experiment: MIC against aerobic organism Escherichia coli strain 2891; type: functional; details: Escherichia coli; read-out: MIC
Method in brief: as §1

[15] = Minimum inhibitory concentration against aerobic organism Salmonella schottmuelleri strain 2837; type: functional; details: Salmonella; read-out: MIC
Method in brief: as §1

Staphylococcus aureus [16] = experiment: Minimum inhibitory concentration against aerobic organism Staphylococcus aureus strain 2865; type: functional
Method in brief: as §1

Enterococcus faecalis [17] = experiment: Minimum inhibitory concentration against aerobic organism Streptococcus faecalis strain 2864; type: functional
Method in brief: as §1

Proteus vulgaris = experiment: Minimum inhibitory concentration against aerobic organism Proteus vulgaris strain 2829; type: functional; details: Proteus vulgaris; read-out: MIC
Method in brief: as §1

Klebsiella aerogenes [18] = experiment: Minimum inhibitory concentration against aerobic organism Enterobacter aerogenes strain 2828; type: functional
Method in brief: as §1

Pseudomonas aeruginosa [19] = experiment: Minimum inhibitory concentration against aerobic organism Pseudomonas aeruginosa strain 2835; type: functional
Method in brief: as §1

Enterobacter cloacae = experiment: Minimum inhibitory concentration against aerobic organism Enterobacter cloacae strain 2646; type: functional; details: Enterobacter cloacae; read-out: MIC
Method in brief: as §1

Staphylococcus aureus [20] = experiment: Inhibition zone diameter against aerobic organism Staphylococcus aureus strain 2314; remark: listed apart in the source
Enterococcus faecalis [21] = experiment: Minimum inhibitory concentration against aerobic organism Streptococcus faecalis strain 2864

Row | MIC (Klebsiella pneumoniae [8]) | MIC (Staphylococcus aureus [13]) | MIC (Shigella) | MIC (Escherichia coli) | MIC [15] | SMILES | zone diameter (Pseudomonas aeruginosa [1]) | zone diameter (Klebsiella) | zone diameter (Streptococcus pyogenes [2]) | zone diameter (Serratia marcescens [3]) | zone diameter (Staphylococcus aureus [4]) | zone diameter (Salmonella [5]) | zone diameter (Morganella morganii [6]) | other results
1 | – | – | – | – | – | CC(O)[C@H]1C(=O)N2C(C(=O)[O-])=C(SCCNc3cccc[n+]3C)C[C@H]12 (some centres undefined) | 17.5 mm | 26 mm | 37 mm | 26 mm | 42.5 mm | 27.5 mm | 27 mm | –
2 | 0.25 µg/mL (≈ 0.504 µM) | 4 µg/mL (≈ 8.07 µM) | < 0.004 µg/mL | 0.06 µg/mL (≈ 0.121 µM) | < 0.004 µg/mL | Cn1nnnc1SCC1=C(C(=O)[O-])N2C(=O)[C@@H](Nc3cc[n+](Cc4ccccc4)cc3)[C@H]2SC1 | – | – | – | – | – | – | – | MIC (Proteus mirabilis): 32 µg/mL (≈ 64.6 µM); MIC (Serratia marcescens [7]): 64 µg/mL (≈ 129 µM); MIC (Klebsiella pneumoniae [9]): 8 µg/mL (≈ 16.1 µM); MIC (Streptococcus pyogenes [10]): 0.015 µg/mL (≈ 0.0303 µM); MIC (Salmonella [11]): 1 µg/mL (≈ 2.02 µM); MIC (Morganella morganii [12]): 16 µg/mL (≈ 32.3 µM); MIC (Klebsiella aerogenes [14]): 8 µg/mL (≈ 16.1 µM); MIC (Staphylococcus aureus [16]): 0.25 µg/mL (≈ 0.504 µM); MIC (Enterococcus faecalis [17]): 128 µg/mL (≈ 258 µM); MIC (Proteus vulgaris): 1 µg/mL (≈ 2.02 µM); MIC (Klebsiella aerogenes [18]): 2 µg/mL (≈ 4.04 µM); MIC (Pseudomonas aeruginosa [19]): > 128 µg/mL; MIC (Enterobacter cloacae): 1 µg/mL (≈ 2.02 µM)
3 | 100 µg/mL (≈ 307 µM) | > 100 µg/mL | 12.5 µg/mL (≈ 38.4 µM) | 12.5 µg/mL (≈ 38.4 µM) | 12.5 µg/mL (≈ 38.4 µM) | CC1(C)S[C@@H]2[C@H](NC=[N+]3CCCCCC3)C(=O)N2[C@H]1C(=O)[O-] | – | – | – | – | – | – | – | MIC (Proteus mirabilis): > 128 µg/mL; MIC (Klebsiella pneumoniae [9]): 16 µg/mL (≈ 49.2 µM); MIC (Salmonella [11]): 0.125 µg/mL (≈ 0.384 µM); MIC (Morganella morganii [12]): > 128 µg/mL; MIC (Staphylococcus aureus [16]): 8 µg/mL (≈ 24.6 µM); MIC (Enterococcus faecalis [17]): > 100 µg/mL; MIC (Proteus vulgaris): 0.5 µg/mL (≈ 1.54 µM); MIC (Klebsiella aerogenes [18]): 64 µg/mL (≈ 197 µM); MIC (Pseudomonas aeruginosa [19]): > 128 µg/mL
4 | – | – | – | – | – | CC(O)[C@H]1C(=O)N2C(C(=O)O)=C(SCCNC3=NCCC3)C[C@H]12 (some centres undefined) | 25.5 mm | 24 mm | 40 mm | 25.5 mm | 38 mm | 28 mm | – | –
5 | – | – | – | – | – | CC(O)[C@H]1C(=O)N2C(C(=O)[O-])=C(SCCNc3cc[n+](Cc4ccccc4)cc3)C[C@H]12 (some centres undefined) | 11.2 mm | 24 mm | 35.2 mm | 25 mm | – | 26 mm | 26.5 mm | zone diameter (Staphylococcus aureus [20]): 36 mm
6 | – | – | – | – | – | CC(O)[C@H]1C(=O)N2C(C(=O)[O-])=C(SCCNc3cc[n+](C)cc3)C[C@H]12 (some centres undefined) | 24.5 mm | 27 mm | 37.5 mm | 26.5 mm | 42 mm | 28 mm | 26 mm | –
7 | – | – | – | – | – | C[C@@H](O)[C@H]1C(=O)N2C(C(=O)O)=C(SCCNC=N)C[C@H]12 [IMIPENEM ANHYDROUS] | 31 mm | 26.5 mm | 43 mm | 24.5 mm | – | 29.5 mm | 27 mm | zone diameter (Staphylococcus aureus [20]): 42 mm
8 | 100 µg/mL (≈ 325 µM) | > 100 µg/mL | 12.5 µg/mL (≈ 40.7 µM) | 50 µg/mL (≈ 163 µM) | 0.78 µg/mL (≈ 2.54 µM) | C[n+]1ccc(NC2C(=O)N3C2SC(C)(C)[C@@H]3C(=O)[O-])cc1 (some centres undefined) | – | – | – | – | – | – | – | MIC (Streptococcus pyogenes [10]): 1.56 µg/mL (≈ 5.08 µM); MIC (Enterococcus faecalis [21]): > 100 µg/mL; MIC (Enterobacter cloacae): > 100 µg/mL
